Screening results: PubChem, several laboratories
The list is not random: actives were taken first. Their share in the collection is about 1.3%.
procasp3 activ = activates human procaspase-3; AID 463141; 330,000 tested, 0.11% active; P42574; activation, % at 8.5 µM; recombinant procaspase-3 D3A, Ac-DEVD-pNA absorbance 405 nm;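 active = activation above the mean of all tested compounds plus 3 SD, cut at about 21% in these data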
Target sequence (P42574 whole entry D9A/D28A/D175A): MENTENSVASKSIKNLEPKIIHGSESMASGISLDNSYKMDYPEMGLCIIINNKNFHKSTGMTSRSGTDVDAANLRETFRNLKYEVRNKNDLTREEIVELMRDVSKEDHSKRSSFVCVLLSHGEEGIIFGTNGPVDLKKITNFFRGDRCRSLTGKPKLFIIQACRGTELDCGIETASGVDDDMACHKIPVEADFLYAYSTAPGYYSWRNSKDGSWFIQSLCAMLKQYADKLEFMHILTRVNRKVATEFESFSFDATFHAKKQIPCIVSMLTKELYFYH
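material = Procaspase-3 D3A mutant | probe or stimulus = Ac-DEVD-pNA | compound = single dose, 8.5 µM nominal compound, 0.8% DMSO | timing = 1 h preincubation, 2 h reaction | measured by = 405 nm absorbance of p-nitroaniline, reads at 0 and 120 min | benchmarks = DMSO-only low control, 5 µM PC-3 D3A high control | repeats = singlicate, each compound tested once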
procasp7 counter = activates human procaspase-7, counter-screen for procaspase-3 activators; P55210; 330,000 tested, 0.093% active; recombinant procaspase-7, Ac-DEVD-pNA absorbance 405 nm; D23A/D198A/D206A triple mutant, cannot self-cleave; scale: DMSO 0, 5 µM enzyme 100; AID 463210; activation, % at 8.5 µM;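 active = percent activation above the screen-wide mean plus 3 SD, cut at about 25% in these data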
Target sequence (P55210 whole entry D23A/D198A/D206A): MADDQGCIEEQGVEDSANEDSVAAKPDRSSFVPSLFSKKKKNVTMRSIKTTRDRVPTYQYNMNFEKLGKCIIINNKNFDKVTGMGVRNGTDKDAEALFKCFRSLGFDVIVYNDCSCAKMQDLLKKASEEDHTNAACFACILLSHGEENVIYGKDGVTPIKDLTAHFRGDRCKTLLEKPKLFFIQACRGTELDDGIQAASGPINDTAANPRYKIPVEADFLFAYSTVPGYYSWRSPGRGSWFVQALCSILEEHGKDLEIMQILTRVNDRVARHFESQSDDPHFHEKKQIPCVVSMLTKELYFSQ
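Assay system – Uncleavable procaspase-7 mutant enzyme · Quantity – 2 µM procaspase-7 mutant as dispensed · Times – 1 h preincubation, 2 h reaction · Dosing – single nominal 8.5 µM compound dose, 0.8% DMSO final · Buffer or medium – Zinc-free 50 mM HEPES buffer, pH 7.4, with NaCl and Triton X-100 · Detection – Epi-absorbance of released pNA at 405 nm, two timepoints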
CHT inh = human CHT choline transport inhibition. Q9GZV3. CHT-expressing cells, membrane potential dye, choline response; active compounds read low. B-score at 10 µM. 310,000 tested, 0.86% active. AID 488975;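 active = B-score over 3 SD under the library average, and starting fluorescence ratio not unusually high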;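 note: choline stimulus applied at its EC90 after an EC20 pre-addition; B-score computed on integrated fluorescence ratio after choline addition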
CHT allo act = allosterically activates the human high affinity choline transporter; B-score at 10 µM; CHT-expressing cells, membrane potential dye, choline EC20; active compounds read high; LV-AA mutant CHT in HEK293 cells; Q9GZV3; 310,000 tested, 0.49% active;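 active = initial fluorescence not abnormally high and integrated response B-score, plate-corrected, over 3 SD above library mean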
CHT block conf = confirmation of human choline transporter CHT inhibitors; shares compounds with CHT inh; CHT-expressing cells, choline membrane potential dye; LV-to-AA substituted CHT, HEK293 cells; CHT activity remaining % of control (active compounds read low), % at 10 µM; 2,400 tested, 70% active;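 active = choline transporter activity left, mean of duplicates at 10 µM, below buffer-only control mean minus 3 SD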;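 note: depolarization triggered by choline at its EC90 following an EC20 pre-addition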
HEK293 CHT ctr = CHT inhibitor counter-screen hit in parental HEK293 cells | shares compounds with CHT inh | membrane potential dye, choline response; active = decrease or increase beyond buffer ±3SD | membrane potential ratio readout (active if shifted either direction beyond buffer ±3SD; no single direction) at 10 µM | 2,400 tested, 4% active;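 note: parental cells lack the transporter so any hit is non-specific; ratio is peak minus trough fluorescence over baseline after EC90 choline challenge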
Large screens that a line does not name were inactive (follow-up assays come after a bar, where shown).

CC(NCc1ccc(F)cc1)C(=O)Nc1cc(S(=O)(=O)N2CCCCC2)ccc1Cl (stereo not given)	CHT inh -5.77 | CHT block conf 50.3% | HEK293 CHT ctr inactive
CC(=O)NC(N(C#N)c1nc(Cl)nc(N(C)C)n1)C(Cl)(Cl)Cl (stereo not given)	none
CCOC(=O)c1cc(C(=O)NC(C)c2ccccc2)c(=O)[nH]c1C (stereo not given)	CHT inh -12 | CHT block conf 26% | HEK293 CHT ctr inactive
COc1ccc(OC(C)C(=O)NCCC2=CCCCC2)cc1 (stereo not given)	CHT inh -5.1 | CHT block conf inactive | HEK293 CHT ctr inactive
CCCn1c2ccccc2c2cnn(CC(=O)NCCCN3CCN(c4ccccc4)CC3)c(=O)c21	CHT inh -9.9 | CHT block conf 23% | HEK293 CHT ctr inactive
CCn1c(C(=O)O)c(CC(=O)N(C)c2ccc(OC)cc2OC)c2ccccc21	none
C/C(=N\NC1=NCCN1)c1ccc(Cl)cc1	CHT inh -6.7 | CHT block conf 52% | HEK293 CHT ctr inactive
CCOc1ccc(CCNC(=O)C2CCCN(c3ncnc4c3nc3n4CCCCC3)C2)cc1 (stereo not given)	none
C#CCNc1c(C)c(C)nc2ncnn12	CHT inh -5 | CHT block conf 23% | HEK293 CHT ctr inactive
COc1ccc(C(=O)NCC(=O)OCC(=O)N2CC(C)OC(C)C2)cc1OC (stereo not given)	none (no result: CHT inh, CHT allo act)
Cn1ccnc1SCC(=O)N1CCN(S(=O)(=O)c2ccccc2)CC1	CHT inh -5 | CHT block conf inactive | HEK293 CHT ctr inactive
CCc1noc(C)c1C(=O)Nc1cc(Cl)ccc1N1CCCC1	none
O=C1C(=O)N(CCN2CCOCC2)C(c2cccnc2)/C1=C(/O)c1ccc(Cl)cc1 (stereo not given)	CHT inh -9.52 | CHT block conf inactive | HEK293 CHT ctr inactive
Cn1c(/C=C/N(Cc2ccccc2)c2ccccc2)c([N+](=O)[O-])c(=O)n(C)c1=O	CHT inh -8.36 | CHT block conf 49.5% | HEK293 CHT ctr inactive
O=C(c1cccc(-c2nnc(-c3ccccc3)o2)c1)N1CCCCC1	CHT inh -6.3 | CHT block conf inactive | HEK293 CHT ctr inactive
CC1CCC(NC(=O)CCS(=O)(=O)c2ccc3c(c2)NC(=O)C(C)S3)CC1 (stereo not given)	none
CCc1nnc(NC(=O)CSc2ncc(-c3ccccc3)n2C)s1	CHT inh -5.46 | CHT block conf 65.3% | HEK293 CHT ctr inactive
Cc1ccc(C(=O)N/C(=C/c2cccs2)C(=O)N2CCCCCC2)cc1	none
O=C(Cc1ccccc1)N/N=C/c1ccc(-c2ccc([N+](=O)[O-])cc2)o1	none
COCCn1c(=NC(=O)c2sc3ccccc3c2Cl)sc2cc(S(N)(=O)=O)ccc21	none
O=C(NCCC1=CCCCC1)C(c1ccccc1)c1ccccc1	none
Cn1ccc(NS(=O)(=O)c2cc(Br)ccc2Br)n1	none (no result: CHT inh, CHT allo act)
CCCC(=O)Nc1c2c(nn1-c1ccc(C)cc1)CS(=O)(=O)C2	CHT inh -6.1 | CHT block conf inactive | HEK293 CHT ctr inactive
NC(N)=Nc1nc(CCN2C(=O)c3ccccc3C2=O)cs1	CHT inh -6.3 | CHT block conf 30% | HEK293 CHT ctr inactive
CC(C)Nc1nc(Cl)nc(N(C#N)CN2C(=O)c3ccccc3S2(=O)=O)n1	none
CCOc1ccccc1NC(=O)COc1coc(CN2CCc3ccccc32)cc1=O	none
O=[N+]([O-])c1cccc(CSc2nnc3ccccn23)c1	none | CHT block conf 67.3% | HEK293 CHT ctr inactive
COc1ccc(/C=C2\SC(=O)N(CC(=O)NCCCn3ccnc3)C2=O)cc1	none
COc1ccc(C(=O)N/C(=C\c2cn(C)c3ccccc23)C(=O)N2CCN(C)CC2)cc1OC	none
CN(C)C1(CN=Cc2cc(Cl)cc([N+](=O)[O-])c2O)CCCCC1	CHT inh -6.3 | CHT block conf 36% | HEK293 CHT ctr inactive
CCCOc1ccc(C(CC(=O)O)NC(=O)c2sc3ccccc3c2Cl)cc1 (stereo not given)	CHT inh -6.81 | CHT block conf 24.8% | HEK293 CHT ctr inactive
CCOCCCn1c(=S)[nH]c2cc(C(=O)N3CCN(C4CCCCC4)CC3)ccc2c1=O	CHT inh -5.05 | CHT block conf 57.1% | HEK293 CHT ctr inactive
O=C(N/C(=C\c1ccccc1)C(=O)N1CCCCC1)c1ccco1	none
N=C(N)c1ccc(O)cc1	none
CCCN(CCC)Cc1c(C(=O)N/N=C/C(C)=C\c2ccco2)nnn1-c1nonc1N	CHT inh -5.3 | CHT block conf 60% | HEK293 CHT ctr inactive
NC(=O)C1Cc2ccccc2CN1C(=O)c1cc(C2CC2)nn1-c1ccccc1 (stereo not given)	none (no result: CHT inh, CHT allo act)
Cc1nc2ccccc2c(=O)n1/N=C/c1ccccc1OC(F)F	none
OCCN1CCN(c2ncnc3scc(-c4ccc(F)cc4)c23)CC1	CHT inh -5.65 (no result: procasp3 activ, procasp7 counter) | CHT block conf 33.1% | HEK293 CHT ctr inactive
CC(=O)c1ccc(N2CCN(C(=O)C3CCCN(c4ncnc5c4nc4n5CCCCC4)C3)CC2)cc1 (stereo not given)	CHT inh -5.9 | CHT block conf 32% | HEK293 CHT ctr inactive
CN(C)C(=O)N1CCN(S(=O)(=O)c2ccc3ccccc3c2)CC1	CHT inh -6.7 | CHT block conf 5.6% | HEK293 CHT ctr inactive
O=C(CCc1ccc(S(=O)(=O)N2CCOCC2)cc1)N/N=C/c1ccc(O)c(O)c1O	CHT inh -12 | CHT block conf inactive | HEK293 CHT ctr inactive
CSc1ccc(/C=C/C(=O)OCC(=O)NC2CCS(=O)(=O)C2)cc1 (stereo not given)	none (no result: CHT inh, CHT allo act)
CN(NS(=O)(=O)c1ccc(Br)cc1)c1nc(C(F)(F)F)nc2ccccc12	CHT inh -5.6 | CHT block conf inactive | HEK293 CHT ctr inactive
CCCn1c2ccccc2c2cnn(CC(=O)NCCCN3CCCC(C)C3)c(=O)c21 (stereo not given)	CHT inh -6.6 | CHT block conf 26% | HEK293 CHT ctr inactive
CCN(CC)C(=O)C(C)OC(=O)COc1ccc(Cl)cc1C (stereo not given)	none | CHT block conf inactive | HEK293 CHT ctr inactive
O=C(CSCc1nc2ccccc2[nH]1)N1CCN(c2cccc(Cl)c2)CC1	none
Cc1ccc(OCC(=O)N(C)C2CCCCC2)c([N+](=O)[O-])n1	none (no result: CHT inh, CHT allo act)
CCN1CCN(C(=O)C2=CC(c3ccc(OC)cc3)=NS(=O)(=O)N2C)CC1	none
